Data on three compounds can be found in ChEMBL document CHEMBL3120128, “Evaluation of intestinal permeability of vicenin-2 and lychnopholic acid from Lychnophora salicifolia (Brazilian arnicão) using Caco-2 cells” (J Nat Prod, 2014).

Data set [1] is described as follows: Stability of the compound at 25 degC by HPLC-DAD analysis. The format is physicochemical.
For data set [2], the system named is Caco-2. The data set can be described thus: Apparent permeability from basolateral to apical side in human Caco2 cells in HBSS medium at 50 uM by HPLC-DAD analysis. The format is ADME, cell-based. The note with it: caco-2, 50 µM. On the technique in general: Caco-2 cells form a polarised layer with tight junctions and transporters.
The test system of data set [3] is Caco-2. Kind of data set: Apparent permeability from basolateral to apical side in human Caco2 cells in glucose free medium at 50 uM at pH 7.4 by HPLC-DAD analysis. The format is ADME, cell-based. The note with it: caco-2, pH 7.4, 50 µM.
Data set [4] has as its system Caco-2. The data set can be described thus: Apparent permeability from apical to basolateral side in human Caco2 cells in glucose rich medium at 50 to 100 uM at pH 7.4 by HPLC-DAD analysis. The note with it: caco-2, pH 7.4, 100 µM.
Data set [5] concerns Caco-2. Kind of data set: Apparent permeability from basolateral to apical side in human Caco2 cells in glucose free medium at 50 uM at pH 6.0 in apical side and pH 7.4 at basolateral side by HPLC-DAD analysis. The format is ADME, cell-based. The note with it: caco-2, pH 6, 50 µM.
The subject of data set [6] is Caco-2. Kind of data set: Apparent permeability from basolateral to apical side in human Caco2 cells in glucose rich medium at 50 to 100 uM at pH 7.4 by HPLC-DAD analysis. It counts as ADME, cell-based. The note with it: caco-2, pH 7.4, 100 µM.
Data set [7] is described as follows: Lipophilicity, log P of the compound by micellar chromatography. The format is physicochemical.
Data set [8] deals with Caco-2. The data set can be described thus: Apparent permeability from apical to basolateral side in human Caco2 cells in glucose rich medium at 50 to 100 uM at pH 7.4 by HPLC-DAD analysis. It counts as ADME, cell-based. The note with it: caco-2, pH 7.4, 100 µM.
Data set [9] deals with Caco-2. Kind of data set: Apparent permeability from apical to basolateral side in human Caco2 cells in glucose free medium at 50 uM at pH 6.0 in apical side and pH 7.4 at basolateral side by HPLC-DAD analysis. The note with it: caco-2, pH 6, 50 µM. The format is ADME, cell-based.
Data set [10] concerns Caco-2. Kind of data set: Apparent permeability from apical to basolateral side in human Caco2 cells in HBSS medium at 50 uM by HPLC-DAD analysis. It counts as ADME, cell-based. The note with it: caco-2, 50 µM.
Data set [11] relates to Caco-2. The data set can be described thus: Apparent permeability from basolateral to apical side in human Caco2 cells in low glucose medium at 50 uM at pH 7.4 by HPLC-DAD analysis. It counts as ADME, cell-based. The note with it: caco-2, pH 7.4, 50 µM.
For data set [12], the system named is Caco-2. The data set can be described thus: Cytotoxicity against human Caco2 cells at 50 to 200 uM relative to control. The format is cell-based. The note with it: caco-2, 200 µM. In short, it runs like this: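 Toxicity judged from TEER of Caco-2 monolayers, measured with an epithelial voltohmmeter before and after exposure. Compared against control monolayers in transport medium without compound.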

For data set [13], the system named is Caco-2. The data set can be described thus: Apparent permeability from apical to basolateral side in human Caco2 cells in glucose free medium at 50 uM at pH 7.4 by HPLC-DAD analysis. It counts as ADME, cell-based. The note with it: caco-2, pH 7.4, 50 µM.
The test system of data set [14] is Caco-2. The data set can be described thus: Apparent permeability from apical to basolateral side in human Caco2 cells in low glucose medium at 50 uM at pH 7.4 by HPLC-DAD analysis. It counts as ADME, cell-based. The note with it: caco-2, pH 7.4, 50 µM.
The test system of data set [15] is Caco-2. The data set can be described thus: Apparent permeability from basolateral to apical side in human Caco2 cells in glucose free medium at 25 uM at pH 6.0 in apical side and pH 7.4 at basolateral side by HPLC-DAD analysis. It counts as ADME, cell-based. The note with it: caco-2, pH 6, 25 µM.
The subject of data set [16] is Caco-2. The data set can be described thus: Cellular uptake in human Caco2 cells. The format is ADME, cell-based.
For data set [17], the system named is Caco-2. The data set can be described thus: Apparent permeability from apical to basolateral side in human Caco2 cells in glucose free medium at 25 uM at pH 6.0 in apical side and pH 7.4 at basolateral side by HPLC-DAD analysis. The format is ADME, cell-based. The note with it: caco-2, pH 6, 25 µM.
Data set [18] relates to Caco-2. Kind of data set: Efflux ratio of apparent permeability from apical to basolateral side to basolateral to apical side in human Caco2 cells at 25 uM at pH 7.4 by HPLC-DAD analysis. It counts as ADME, cell-based. The note with it: caco-2, pH 7.4, 25 µM. In short, it runs like this:
(§1)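 Glucose-rich transport medium (25 mM glucose), pH 7.4 in both apical and basolateral compartments, donor concentration 25 or 50 μM. Papp = (ΔQ/Δt)/(A·C0), from the linear appearance rate on the receiver side. Ratios are calculated as Papp A→B/Papp B→A and Papp B→A/Papp A→B.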

Data set [19] can be described thus: Apparent permeability from basolateral to apical side in human Caco2 cells at 25 uM at pH 7.4 by HPLC-DAD analysis. It counts as ADME, cell-based. The note with it: Caco-2, pH 7.4.
A short description of data set [20]: Apparent permeability from apical to basolateral side in human Caco2 cells at 50 uM at pH 7.4 after 30 mins by HPLC-DAD analysis. It counts as ADME, cell-based. The note with it: Caco-2, pH 7.4.
Data set [21] in a line: Efflux ratio of apparent permeability from basolateral to apical side to apical to basolateral side in human Caco2 cells at 25 uM at pH 7.4 by HPLC-DAD analysis. The format is ADME, cell-based. The note with it: Caco-2, pH 7.4. An outline of the steps:
as §1

A short description of data set [22]: Efflux ratio of apparent permeability from basolateral to apical side to apical to basolateral side in human Caco2 cells at 50 uM at pH 7.4 by HPLC-DAD analysis. The format is ADME, cell-based. The note with it: Caco-2, pH 7.4. In short, it runs like this: as §1
A short description of data set [23]: Apparent permeability from basolateral to apical side in human Caco2 cells at 50 uM at pH 7.4 by HPLC-DAD analysis. The format is ADME, cell-based. The note with it: Caco-2, pH 7.4.
Data set [24] has as its system Caco-2. Kind of data set: Efflux ratio of apparent permeability from apical to basolateral side to basolateral to apical side in human Caco2 cells at 50 uM at pH 7.4 by HPLC-DAD analysis. The format is ADME, cell-based. The note with it: caco-2, pH 7.4, 50 µM. In short, it runs like this:
as §1

The nature of data set [25]: Apparent permeability from apical to basolateral side in human Caco2 cells at 25 uM at pH 7.4 after 30 mins by HPLC-DAD analysis. It counts as ADME, cell-based. The note with it: Caco-2, pH 7.4.

As a reminder, the logP is a log measure of how a compound divides between an organic and an aqueous phase. On to `O=c1cc(-c2ccc(O)cc2)oc2c([C@@H]3O[C@H](CO)[C@@H](O)[C@H](O)[C@H]3O)c(O)c([C@@H]3O[C@H](CO)[C@@H](O)[C@H](O)[C@H]3O)c(O)c12`, for which the Stability in [1] is 99%. Further, the permeability entry in data set [2], in data set [3], in data set [4], in data set [5], in [6] and in [8] was “impermeable” each time. In addition, the permeability entry in data set [9], in data set [10], in data set [11], in data set [13] and in data set [14] was “impermeable” each time. Also, the logP in data set [7] is -4.31. Besides, in data set [12], the Activity entry is “Non-toxic”.

Regarding `O=c1cc(-c2ccc(O)cc2)oc2cc(O)cc(O)c12` [APIGENIN], the permeability entry in data set [15] and in [17] was “impermeable” each time. Moreover, in data set [16], the Drug uptake result was “Active”.

The Papp B→A is the apparent permeability from the basolateral to the apical side of a cell layer. As a reminder, the Papp A→B is how fast a substance crosses the layer from the apical side. What is called efflux ratio is the permeability from basolateral to apical divided by that in the opposite direction, in the common usage. On to `C=C1CC/C=C(/C(=O)O)C[C@H](O)[C@@H]2[C@@H]1CC2(C)C`, for which the Ratio in data set [18] worked out at 1.06; in data set [24] it was 0.97. In addition, the Stability in data set [1] was 98%. For the same compound, the Papp B→A at 25 µM in [19] came to 4.41 ×10⁻⁶ cm/s. For the same compound, in [20], the apical-to-basolateral permeability (Papp A→B) at 0.5 h, 50 µM was found to be 4.07 ×10⁻⁶ cm/s. Besides, the efflux ratio at 25 µM in data set [21] turned out to be 0.94. In data set [22], the efflux ratio at 50 µM is 1.02. Moreover, in data set [12], the Activity result was “Non-toxic”. Moreover, the basolateral-to-apical permeability (Papp B→A) at 50 µM in data set [23] was determined as 4.17 ×10⁻⁶ cm/s. The Papp A→B at 0.5 h, 25 µM in data set [25] was found to be 4.68 ×10⁻⁶ cm/s.
